Experimental data published in ChEMBL document CHEMBL4007430, “Synthesis and Cytostatic and Antiviral Profiling of Thieno-Fused 7-Deazapurine Ribonucleosides” (J Med Chem, 2017).

What was measured:
Adenosine kinase [1] = target: T1, Adenosine kinase (Homo sapiens, UniProt P55263); experiment: Drug metabolism in human BJ cells assessed as ADK-mediated 4-(Methylsulfanyl)-8-(beta-D-ribofuranosyl)-8H-thieno[2, 3:4,5]-pyrrolo[2,3-d]pyrimidine-5-O-monophosphate Sodium Salt formation per 5 x10^5 cells at 1 umol/L after 3 hrs by UPLC-MS/MS analysis; type: ADME, cell-based; details: 1 µM
T1 sequence (P55263 whole entry): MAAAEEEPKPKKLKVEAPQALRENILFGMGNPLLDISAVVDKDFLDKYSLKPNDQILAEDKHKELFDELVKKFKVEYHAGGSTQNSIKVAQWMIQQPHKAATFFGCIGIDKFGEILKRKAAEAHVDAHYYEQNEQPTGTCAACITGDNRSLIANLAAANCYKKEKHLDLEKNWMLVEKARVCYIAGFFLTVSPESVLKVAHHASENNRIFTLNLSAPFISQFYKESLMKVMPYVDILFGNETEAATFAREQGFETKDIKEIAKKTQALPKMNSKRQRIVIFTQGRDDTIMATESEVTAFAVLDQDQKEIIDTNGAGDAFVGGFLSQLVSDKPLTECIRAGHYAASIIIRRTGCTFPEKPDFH

Adenosine kinase [2] = target: T1, Adenosine kinase; experiment: Drug level in human BJ cells assessed as ADK-mediated compound formation treated with 4-(Methylsulfanyl)-8-(beta-D-ribofuranosyl)-8H-thieno[2',3':4,5]-pyrrolo[2,3-d]pyrimidine at 1 umol/L after 1 hr by UPLC-MS/MS analysis; type: ADME, cell-based
Adenosine kinase [3] = target: T1, Adenosine kinase; experiment: Drug metabolism in human HCT116 cells assessed as ADK-mediated 4-(Methylsulfanyl)-8-(beta-D-ribofuranosyl)-8H-thieno[2, 3:4,5]-pyrrolo[2,3-d]pyrimidine-5-O-monophosphate Sodium Salt formation per 5 x10^5 cells at 10 umol/L after 1 hr by UPLC-MS/MS analysis; type: ADME, cell-based; details: 10 µM
[4] = Cytotoxicity against human K562-TAX cells assessed as cell growth inhibition after 72 hrs by MTS assay; type: functional, cell-based
Procedure, shortened: (§1)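 Cells were exposed to compound for 3 days, then stained with MTS as a quantitative metabolic read-out. IC50 is the concentration that inhibits cell growth by 50%.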

HCT-116 [5] = experiment: Cytotoxicity against human HCT116 cells assessed as cell growth inhibition after 72 hrs by MTS assay; type: functional, cell-based; details: HCT-116, 72 h; procedure, shortened: as §1
Adenosine kinase [6] = target: T1, Adenosine kinase; experiment: Drug metabolism in human BJ cells assessed as ADK-mediated 4-(Methylsulfanyl)-8-(beta-D-ribofuranosyl)-8H-thieno[2, 3:4,5]-pyrrolo[2,3-d]pyrimidine-5-O-monophosphate Sodium Salt formation per 5 x10^5 cells at 10 umol/L after 1 hr by UPLC-MS/MS analysis; type: ADME, cell-based; details: 10 µM
Adenosine kinase [7] = target: T1, Adenosine kinase; experiment: Drug metabolism in human BJ cells assessed as ADK-mediated 4-(Methylsulfanyl)-8-(beta-D-ribofuranosyl)-8H-thieno[2, 3:4,5]-pyrrolo[2,3-d]pyrimidine-5-O-monophosphate Sodium Salt formation per 5 x10^5 cells at 1 umol/L after 1 hr by UPLC-MS/MS analysis; type: ADME, cell-based; details: 1 µM
Adenosine kinase [8] = target: T1, Adenosine kinase; experiment: Drug level assessed as human ADK-mediated compound formation treated with 4-(Methylsulfanyl)-8-(beta-D-ribofuranosyl)-8H-thieno[2',3':4,5]-pyrrolo[2,3-d]pyrimidine at 50 uM after 30 mins by HPLC analysis; type: ADME; details: 0.5 h
Adenosine kinase [9] = target: T1, Adenosine kinase; experiment: Drug level in human HCT116 cells assessed as ADK-mediated compound formation treated with 4-(Methylsulfanyl)-8-(beta-D-ribofuranosyl)-8H-thieno[2',3':4,5]-pyrrolo[2,3-d]pyrimidine at 10 umol/L after 3 hrs by UPLC-MS/MS analysis; type: ADME, cell-based
Adenosine kinase [10] = target: T1, Adenosine kinase; experiment: Drug level in human BJ cells assessed as ADK-mediated compound formation treated with 4-(Methylsulfanyl)-8-(beta-D-ribofuranosyl)-8H-thieno[2',3':4,5]-pyrrolo[2,3-d]pyrimidine at 1 umol/L after 3 hrs by UPLC-MS/MS analysis; type: ADME, cell-based
Adenosine kinase [11] = target: T1, Adenosine kinase; experiment: Drug level in human HCT116 cells assessed as ADK-mediated compound formation treated with 4-(Methylsulfanyl)-8-(beta-D-ribofuranosyl)-8H-thieno[2',3':4,5]-pyrrolo[2,3-d]pyrimidine at 1 umol/L after 1 hr by UPLC-MS/MS analysis; type: ADME, cell-based
U2OS = experiment: Cytotoxicity against human U2OS cells assessed as cell growth inhibition after 72 hrs by MTS assay; type: functional, cell-based
Adenosine kinase [12] = target: T1, Adenosine kinase; experiment: Drug level in human HCT116 cells assessed as ADK-mediated compound formation treated with 4-(Methylsulfanyl)-8-(beta-D-ribofuranosyl)-8H-thieno[2',3':4,5]-pyrrolo[2,3-d]pyrimidine at 10 umol/L after 1 hr by UPLC-MS/MS analysis; type: ADME, cell-based
[13] = Cytotoxicity against mrp-1/mdr-1 overexpressing human CEM-DNR-bulk cells assessed as cell growth inhibition after 72 hrs by MTS assay; type: functional, cell-based
Procedure, shortened: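 Cells were exposed to compound for 3 days, then stained with MTS as a quantitative metabolic read-out.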

Adenosine kinase [14] = target: T1, Adenosine kinase; experiment: Drug metabolism in human HCT116 cells assessed as ADK-mediated 4-(Methylsulfanyl)-8-(beta-D-ribofuranosyl)-8H-thieno[2, 3:4,5]-pyrrolo[2,3-d]pyrimidine-5-O-monophosphate Sodium Salt formation per 5 x10^5 cells at 1 umol/L after 3 hrs by UPLC-MS/MS analysis; type: ADME, cell-based; details: 1 µM
HCT-116 [15] = experiment: Cytotoxicity against p53 deficient human HCT116 cells assessed as cell growth inhibition after 72 hrs by MTS assay; type: functional, cell-based; details: HCT-116, 72 h; procedure, shortened: as §1
A549 = experiment: Cytotoxicity against human A549 cells assessed as cell growth inhibition after 72 hrs by MTS assay; type: functional, cell-based; details: A549, 72 h; procedure, shortened: as §1
Adenosine kinase [16] = target: T1, Adenosine kinase; experiment: Drug metabolism in human HCT116 cells assessed as ADK-mediated 4-(Methylsulfanyl)-8-(beta-D-ribofuranosyl)-8H-thieno[2, 3:4,5]-pyrrolo[2,3-d]pyrimidine-5-O-monophosphate Sodium Salt formation per 5 x10^5 cells at 10 umol/L after 3 hrs by UPLC-MS/MS analysis; type: ADME, cell-based; details: 10 µM
HepG2 = experiment: Cytotoxicity against human HepG2 cells assessed as reduction in cell viability after 72 hrs by XTT assay; type: functional, cell-based; details: HepG2, 72 h
Procedure, shortened: (§2)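 Cells were incubated with compound for 3 days. Viability was then measured with the XTT tetrazolium assay.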

K562 = experiment: Cytotoxicity against human K562 cells assessed as cell growth inhibition after 72 hrs by MTS assay; type: functional, cell-based; details: K562, 72 h; procedure, shortened: as §1
Adenosine kinase [17] = target: T1, Adenosine kinase; experiment: Drug level in human BJ cells assessed as ADK-mediated compound formation treated with 4-(Methylsulfanyl)-8-(beta-D-ribofuranosyl)-8H-thieno[2',3':4,5]-pyrrolo[2,3-d]pyrimidine at 10 umol/L after 3 hrs by UPLC-MS/MS analysis; type: ADME, cell-based
Adenosine kinase [18] = target: T1, Adenosine kinase; experiment: Drug metabolism in human HCT116 cells assessed as ADK-mediated 4-(Methylsulfanyl)-8-(beta-D-ribofuranosyl)-8H-thieno[2, 3:4,5]-pyrrolo[2,3-d]pyrimidine-5-O-monophosphate Sodium Salt formation per 5 x10^5 cells at 1 umol/L after 1 hr by UPLC-MS/MS analysis; type: ADME, cell-based; details: 1 µM
Adenosine kinase [19] = target: T1, Adenosine kinase; experiment: Drug level in human HCT116 cells assessed as ADK-mediated compound formation treated with 4-(Methylsulfanyl)-8-(beta-D-ribofuranosyl)-8H-thieno[2',3':4,5]-pyrrolo[2,3-d]pyrimidine at 1 umol/L after 3 hrs by UPLC-MS/MS analysis; type: ADME, cell-based
Adenosine kinase [20] = target: T1, Adenosine kinase; experiment: Drug level in human BJ cells assessed as ADK-mediated compound formation treated with 4-(Methylsulfanyl)-8-(beta-D-ribofuranosyl)-8H-thieno[2',3':4,5]-pyrrolo[2,3-d]pyrimidine at 10 umol/L after 1 hr by UPLC-MS/MS analysis; type: ADME, cell-based
CCRF-CEM = experiment: Cytotoxicity against human CCRF-CEM cells assessed as cell growth inhibition after 72 hrs by MTS assay
BJ = experiment: Cytotoxicity against human BJ cells assessed as cell growth inhibition after 72 hrs by MTS assay; type: cell-based; procedure, shortened: as §1
HeLa S3 = experiment: Cytotoxicity against human HeLaS3 cells assessed as reduction in cell viability after 72 hrs by XTT assay; type: functional, cell-based; details: HeLa S3, 72 h; procedure, shortened: as §2
HL-60 = experiment: Cytotoxicity against human HL60 cells assessed as reduction in cell viability after 72 hrs by XTT assay; type: functional, cell-based; details: HL-60, 72 h; procedure, shortened: as §2
Adenosine kinase [21] = target: T1, Adenosine kinase; experiment: Drug metabolism in human BJ cells assessed as ADK-mediated 4-(Methylsulfanyl)-8-(beta-D-ribofuranosyl)-8H-thieno[2, 3:4,5]-pyrrolo[2,3-d]pyrimidine-5-O-monophosphate Sodium Salt formation per 5 x10^5 cells at 10 umol/L after 3 hrs by UPLC-MS/MS analysis; type: ADME, cell-based; details: 10 µM
MRC5 = experiment: Cytotoxicity against human MRC5 cells assessed as cell growth inhibition after 72 hrs by MTS assay; type: cell-based; details: MRC5, 72 h; procedure, shortened: as §1

## CSc1ncnc2c1c1sccc1n2[C@@H]1O[C@H](COP(=O)([O-])O)[C@@H](O)[C@H]1O.[Na+]
Adenosine kinase [1]
  Drug metabolism: 27253.4 pmol
Adenosine kinase [2]
  Drug metabolism: Metabolite_Detected
Adenosine kinase [3]
  Drug metabolism: 6108.2 pmol
[4]
  IC50: > 50000 nM
HCT-116 [5]
  IC50: 110 nM
Adenosine kinase [6]
  Drug metabolism: 62703.9 pmol
Adenosine kinase [7]
  Drug metabolism: 19751.3 pmol
Adenosine kinase [8]
  Drug metabolism: Metabolite_Detected
Adenosine kinase [9]
  Drug metabolism: Metabolite_Detected
Adenosine kinase [10]
  Drug metabolism: Metabolite_Detected
Adenosine kinase [11]
  Drug metabolism: Metabolite_Detected
U2OS
  IC50: 9890 nM
Adenosine kinase [12]
  Drug metabolism: Metabolite_Detected
[13]
  IC50: 47600 nM
Adenosine kinase [14]
  Drug metabolism: 5737.8 pmol
HCT-116 [15]
  IC50: 130 nM
A549
  IC50: > 50000 nM
Adenosine kinase [16]
  Drug metabolism: 15246.3 pmol
HepG2
  IC50: 540 nM
K562
  IC50: 390 nM
Adenosine kinase [17]
  Drug metabolism: Metabolite_Detected
Adenosine kinase [18]
  Drug metabolism: 4124 pmol
Adenosine kinase [19]
  Drug metabolism: Metabolite_Detected
Adenosine kinase [20]
  Drug metabolism: Metabolite_Detected
CCRF-CEM
  IC50: 200 nM
BJ
  IC50: 640 nM
HeLa S3
  IC50: 9610 nM
HL-60
  IC50: 340 nM
Adenosine kinase [21]
  Drug metabolism: 65894.4 pmol
MRC5
  IC50: > 50000 nM
